From ChEMBL document CHEMBL1153905, “Functionalized 3-benzylidene-indolin-2-ones: inducers of NAD(P)H-quinone oxidoreductase 1 (NQO1) with antiproliferative activity” (Bioorg Med Chem, 2009)

Experiments:
CYP1A1 [1] = target: T1, CYP1A1 (Mus musculus, UniProt P00184); experiment: Induction of CYP1A1 activity in mouse Hepa-1c1c7 cells assessed as induction ratio at 10 uM after 48 hrs by EROD assay relative to control; assay type: ADME, cell-based
T1 sequence (P00184 whole entry): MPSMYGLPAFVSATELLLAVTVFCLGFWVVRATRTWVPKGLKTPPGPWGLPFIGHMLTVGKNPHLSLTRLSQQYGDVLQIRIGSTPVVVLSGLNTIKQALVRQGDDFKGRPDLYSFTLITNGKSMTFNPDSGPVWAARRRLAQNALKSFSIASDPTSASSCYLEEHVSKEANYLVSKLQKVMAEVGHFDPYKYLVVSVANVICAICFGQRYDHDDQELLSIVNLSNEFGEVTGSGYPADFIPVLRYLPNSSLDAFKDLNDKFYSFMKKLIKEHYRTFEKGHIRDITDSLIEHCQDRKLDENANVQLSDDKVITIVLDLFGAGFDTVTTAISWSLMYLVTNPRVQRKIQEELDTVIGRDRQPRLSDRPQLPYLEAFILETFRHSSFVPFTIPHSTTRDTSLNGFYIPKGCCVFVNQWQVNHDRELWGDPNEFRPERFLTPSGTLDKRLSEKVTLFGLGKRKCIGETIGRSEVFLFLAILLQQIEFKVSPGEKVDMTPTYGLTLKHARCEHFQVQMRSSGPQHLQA
In short: (§1)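 About 10,000 Hepa1c1c7 cells/well cultured 24 h, then compound (0.5% DMSO final) for 48 h, at roughly 4 × the concentration doubling NQO1 activity. After PBS wash, cells given 5 µM 7-ethoxyresorufin plus 2 mM salicylamide, 37 °C, 40 min; resorufin fluorescence ex 530/em 590 nm, corrected for compound fluorescence. Ratio = (treated − blank)/(DMSO control − blank); mean ± SD, n = 3.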

[2] = Cytotoxicity against mouse Hepa-1c1c7 cells after 48 hrs by MTT assay; assay type: cell-based; conditions: hepa-1c1c7, 48 h
In short: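 Murine hepatoma cells in α-MEM with 10% heat- and charcoal-treated fetal calf serum, passages 6–17; MTT read-out as for the cancer lines but with 48 h compound exposure. Highest concentration tested 25 µM. IC50 from survival-versus-concentration curve; mean and SD, n = 3.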

[3] = target: NAD(P)H dehydrogenase [quinone] 1 (Mus musculus) (UniProt Q64669); experiment: Induction of NQO1 activity in mouse Hepa-1c1c7 cells assessed as induction ratio at 10 uM after 48 hrs by MTT assay relative to control; assay type: cell-based
Chain of NAD(P)H dehydrogenase [quinone] 1 (Mus musculus) (Q64669 whole entry): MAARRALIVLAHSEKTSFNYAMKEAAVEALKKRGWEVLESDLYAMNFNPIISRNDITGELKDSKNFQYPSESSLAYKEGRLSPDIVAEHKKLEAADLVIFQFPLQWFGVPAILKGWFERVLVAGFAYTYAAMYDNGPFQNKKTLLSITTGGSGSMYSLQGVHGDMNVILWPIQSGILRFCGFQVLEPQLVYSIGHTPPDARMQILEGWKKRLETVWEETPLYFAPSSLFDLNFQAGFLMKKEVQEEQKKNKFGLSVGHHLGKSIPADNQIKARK
In short: (§2)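 Hepa1c1c7 cells, 10,000 per well, 24 h, were then treated 48 h (DMSO ≤0.5%). Digitonin/EDTA lysates were assayed for menadione-dependent MTT-formazan formation using a G6P/G6PDH NADPH-generating mix with FAD at pH 7.4. The reaction ran 5 min, was stopped with dicoumarol, and read at A590. Degree of induction = (A test − blank)/(A control − blank). Ratios were read off the induction–concentration plot at the EROD test concentration.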

[4] = target: NAD(P)H dehydrogenase [quinone] 1 (Mus musculus) (UniProt Q64669); experiment: Induction of NQO1 activity in mouse Hepa-1c1c7 cells assessed as drug level required to double basal enzyme activity after 48 hrs by MTT assay; assay type: cell-based
In short: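 Hepa1c1c7 cells were grown in α-MEM with charcoal-treated FCS, 10,000 per well, 24 h. Compound was given 48 h (DMSO ≤0.5%) over a 10–100-fold range below cytotoxic levels, up to 25 µM. Cells were lysed with digitonin/EDTA. NQO1 was assayed by menadione-driven MTT reduction (G6P/G6PDH/NADP, FAD, Tris pH 7.4), quenched with dicoumarol, A590. CD is the concentration doubling basal activity, taken from the induction–concentration plot; mean ± SD, n = 3.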

[5] = target: NAD(P)H dehydrogenase [quinone] 1 (Mus musculus) (UniProt Q64669); experiment: Induction of NQO1 activity in mouse Hepa-1c1c7 cells assessed as induction ratio at 1 uM after 48 hrs by MTT assay relative to control; assay type: cell-based; in short: as §2
CYP1A1 [6] = target: T1, CYP1A1; experiment: Induction of CYP1A1 activity in mouse Hepa-1c1c7 cells assessed as induction ratio at 1 uM after 48 hrs by EROD assay relative to control; assay type: ADME, cell-based; in short: as §1
CYP1A1 [7] = target: T1, CYP1A1; experiment: Induction of CYP1A1 activity in mouse Hepa-1c1c7 cells assessed as induction ratio at 0.5 uM after 48 hrs by EROD assay relative to control; assay type: ADME, cell-based; in short: as §1
HCT-116 [8] = experiment: Antiproliferative activity against human HCT116 cells after 72 hrs by MTT assay; assay type: functional, cell-based; conditions: HCT-116, 72 h
In short: (§3)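 Cells seeded at 10,000 (MCF7), 4000 (HCT116) or 5000 (CCL186) per well and grown 24 h; MCF7 and CCL186 in EMEM with pyruvate, glutamine, 10% FBS; HCT116 in McCoy's 5A with 10% FBS. Compounds from DMSO stocks (≤1% DMSO final), 72 h exposure; MTT 0.5 mg/ml for 3 h, formazan in DMSO read at 590 nm. IC50 from sigmoidal survival curve, three separate occasions.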

MCF7 [9] = experiment: Antiproliferative activity against human MCF7 cells after 72 hrs by MTT assay; assay type: functional, cell-based; conditions: MCF7, 72 h; in short: as §3
[10] = Antiproliferative activity against human CCL186 cells after 72 hrs by MTT assay; assay type: cell-based; conditions: CCL186, 72 h; in short: as §3
MCF7 [11] = experiment: Selectivity ratio of IC50 for human CCL186 cells to IC50 for human MCF7 cells
In short: (§4)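 MTT assay. MCF7 and CCL186 cells were grown in EMEM/10% FBS, HCT116 in McCoy's 5A/10% FBS. Seeding was 10,000 (MCF7), 4000 (HCT116) and 5000 (CCL186) cells per well, 24 h. Compound exposure was 72 h, DMSO ≤1% final. MTT 0.5 mg/ml for 3 h, formazan dissolved in DMSO, A590. IC50 came from sigmoidal survival curves, with 3 separate occasions per concentration. Ratio = IC50 CCL186 / IC50 of the cancer line.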

[12] = Selectivity ratio of IC50 for human CCL186 cells to IC50 for human HCT116 cells; assay type: ADME, cell-based, HCT-116; conditions: CCL186 cells and HCT116 cells, read-out: Ratio IC50; in short: as §4
HCT-116 [13] = experiment: Cell cycle arrest in human HCT116 cells released from G1 block assessed as accumulation at sub G1 phase at 5 uM after 24 hrs by flow cytometry; assay type: functional
HCT-116 [14] = experiment: Cell cycle arrest in human HCT116 cells released from G2 block assessed as accumulation at sub G1 phase at 5 uM after 24 hrs by flow cytometry; assay type: functional
HCT-116 [15] = experiment: Cell cycle arrest in human HCT116 cells released from G1 block assessed as accumulation at G1 phase at 5 uM after 24 hrs by flow cytometry; assay type: functional
HCT-116 [16] = experiment: Cell cycle arrest in human HCT116 cells released from G2 block assessed as accumulation at G1 phase at 5 uM after 24 hrs by flow cytometry; assay type: functional
HCT-116 [17] = experiment: Cell cycle arrest in human HCT116 cells released from G1 block assessed as accumulation at S phase at 5 uM after 24 hrs by flow cytometry; assay type: functional
HCT-116 [18] = experiment: Cell cycle arrest in human HCT116 cells released from G2 block assessed as accumulation at S phase at 5 uM after 24 hrs by flow cytometry; assay type: functional
HCT-116 [19] = experiment: Cell cycle arrest in human HCT116 cells released from G1 block assessed as accumulation at G2/M phase at 5 uM after 24 hrs by flow cytometry; assay type: functional
HCT-116 [20] = experiment: Cell cycle arrest in human HCT116 cells released from G2 block assessed as accumulation at G2/M phase at 5 uM after 24 hrs by flow cytometry; assay type: functional
[21] = target: NAD(P)H dehydrogenase [quinone] 1 (Mus musculus) (UniProt Q64669); experiment: Induction of NQO1 activity in mouse Hepa-1c1c7 cells assessed as induction ratio at 0.5 uM after 48 hrs by MTT assay relative to control; assay type: cell-based; in short: as §2

Row | Compound | fold induction at 48 h, 10 µM (CYP1A1 [1]) | IC50 [2] | Ratio [3] | IC50 (HCT-116 [8]) | IC50 (MCF7 [9]) | IC50 [10] | Ratio IC50 (MCF7 [11]) | selectivity ratio [12] | Activity (HCT-116 [13]) | Activity (HCT-116 [14]) | Activity (HCT-116 [15]) | Activity (HCT-116 [16]) | Activity (HCT-116 [17]) | Activity (HCT-116 [18]) | Activity (HCT-116 [19]) | Activity (HCT-116 [20]) | other results
1 | O=C1Nc2ccccc2/C1=C\c1ccccn1 | 1.08 | 19.9 µM | 3.92 | – | – | – | – | – | – | – | – | – | – | – | – | – | –
2 | C[S+]([O-])CCCCN=C=S (centres undefined) [SULFORAPHANE] | – | – | – | – | – | – | – | – | – | – | – | – | – | – | – | – | CD [4]: 0.26 µM; Ratio [5]: 3.89; fold induction at 48 h, 1 µM (CYP1A1 [6]): 0.92
3 | COc1ccc2c(c1)NC(=O)/C2=C/c1cccc(C(F)(F)F)c1 | – | 2.6 µM | – | 1.9 µM | 3.8 µM | 5.4 µM | 2.8 | 1.4 | 4.39% | 20.69% | 17.5% | 30.55% | 19.12% | 17.96% | 59.16% | 31.58% | fold induction at 48 h, 0.5 µM (CYP1A1 [7]): 1.36; Ratio [21]: 4.22
4 | COc1ccc(/C=C2/C(=O)Nc3ccccc32)c(OC)c1 | – | 11.1 µM | – | 8.8 µM | 3.3 µM | 5.8 µM | 0.7 | 1.8 | 2.64% | 12.49% | 26.14% | 34.66% | 12.37% | 13.43% | 58.82% | 39.43% | –
5 | O=C1Nc2ccccc2/C1=C\c1cc(O)ccc1O | 2.87 | > 25 µM | 7.69 | – | – | – | – | – | – | – | – | – | – | – | – | – | –
